Among the data in ChEMBL document CHEMBL1140782, “Nitrogen-appended N-alkylsulfonamides as inhibitors of gamma-secretase” (Bioorg Med Chem Lett, 2008) are Activity, concentration and IC50 values, retold here.

The first data set deals with Mus musculus. Description: Reduction of amyloid beta levels in Tg2576 beta-APP-Swedish transgenic mouse at 500 umol/kg, po after 3 hrs. The data set is classed as functional. Set-up: scale not given: the % may be the effect or the level left.
Conditions: not given
For `CCC[C@@H](C)N(c1cc(Cl)ccc1CO)S(=O)(=O)c1ccc(Cl)cc1`, the Activity amounted to 25%.

For a further data set, the system named is Brain. Description: Drug level in Tg2576 beta-APP-Swedish transgenic mouse brain at 200 umol/kg, po. The data set is classed as ADME, organism-based. The settings on record: in vivo, read-out: Drug uptake. The method, boiled down: (§1)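 Tg2576 βAPP-Swedish transgenic mice received a single oral dose of 200 µmol/kg. At 3 h after dosing, brain Aβ was measured as percent reduction, and compound concentrations were measured in plasma and brain in nM, reported as mean ± deviation.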
Consider `C[C@H](CCCN(C)S(C)(=O)=O)N(c1cc(Cl)ccc1CO)S(=O)(=O)c1ccc(Cl)cc1`, for which the concentration turned out to be 0.759 µM. Same read-out and setting: as for `C[C@H](CCCn1cnnn1)N(c1cc(Cl)ccc1CO)S(=O)(=O)c1ccc(Cl)cc1`, the figure is 1.16 µM.

The next data set concerns Mus musculus. As to the kind of experiment: Reduction of amyloid beta levels in Tg2576 beta-APP-Swedish transgenic mouse at 200 umol/kg, po after 3 hrs. The data set is classed as functional. Further details: scale not given: the % may be the effect or the level left.
Conditions: not given
The method, boiled down:
as §1
As to `C[C@H](CCCN(C)S(C)(=O)=O)N(c1cc(Cl)ccc1CO)S(=O)(=O)c1ccc(Cl)cc1`, the Activity stood at 27%. The molecule `C[C@H](CCCn1cnnn1)N(c1cc(Cl)ccc1CO)S(=O)(=O)c1ccc(Cl)cc1` yielded an Activity of 41%.

In a further data set the target is Gamma-secretase. As to the kind of experiment: Inhibition of human gamma secretase in H4 cells assessed as reduction of amyloid beta-40 levels. The format is cell-based.
Conditions: not given
The method, boiled down:
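Cells were plated in 96 wells and allowed to attach. Medium was then replaced with Ultraculture containing compound at a final 1% DMSO, and cells were incubated overnight. Aβ40 in the conditioned medium was measured by sandwich ELISA, using a C-terminal Aβ40-specific monoclonal capture antibody and an HRP-labelled N-terminal Aβ monoclonal antibody for detection.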
Broadly, the IC50 is the concentration at which inhibition is half-maximal. Take `C=C(Cl)CN(c1cc(Cl)ccc1CO)S(=O)(=O)c1ccc(C)cc1`: the IC50 was found to be 850 nM. As for `CCC[C@@H](C)N(c1cc(Cl)ccc1CO)S(=O)(=O)c1ccc(Cl)cc1`, the IC50 amounted to 5 nM. `C[C@H](CCCn1nnc(N(C)C)n1)N(c1cc(Cl)ccc1CO)S(=O)(=O)c1ccc(Cl)cc1`: the IC50 worked out at 5.6 nM. The same measure, in the same setting: as for `C[C@H](CCCN(C)S(C)(=O)=O)N(c1cc(Cl)ccc1CO)S(=O)(=O)c1ccc(Cl)cc1`, the figure is 0.32 nM.

With `Cc1nnnn1CCC[C@@H](C)N(c1cc(Cl)ccc1CO)S(=O)(=O)c1ccc(Cl)cc1`, the IC50 was 0.75 nM.

For the molecule `C[C@H](CCCn1nnnc1N(C)C)N(c1cc(Cl)ccc1CO)S(=O)(=O)c1ccc(Cl)cc1`, the IC50 was 0.53 nM.

On to `C[C@H](CCCn1cnnn1)N(c1cc(Cl)ccc1CO)S(=O)(=O)c1ccc(Cl)cc1`, for which the IC50 was 0.51 nM. Still for that read-out and setting: the same measure for `CC(=O)NCCC[C@@H](C)N(c1cc(Cl)ccc1CO)S(=O)(=O)c1ccc(Cl)cc1`: 7.3 nM; for `C[C@H](CCCNC(=O)CO)N(c1cc(Cl)ccc1CO)S(=O)(=O)c1ccc(Cl)cc1`: 8.1 nM; for `COCC(=O)NCCC[C@@H](C)N(c1cc(Cl)ccc1CO)S(=O)(=O)c1ccc(Cl)cc1`: 6.9 nM. Still for that read-out and setting: the same measure for `C[C@H](CCCn1cccn1)N(c1cc(Cl)ccc1CO)S(=O)(=O)c1ccc(Cl)cc1`: 18 nM.

Turning to `C[C@H](CCCn1nccn1)N(c1cc(Cl)ccc1CO)S(=O)(=O)c1ccc(Cl)cc1`, the concentration for half-maximal inhibition (IC50) came to 12 nM.

As for `CC(C)C(=O)NCCC[C@@H](C)N(c1cc(Cl)ccc1CO)S(=O)(=O)c1ccc(Cl)cc1`, the IC50 was found to be 14 nM. The same measure, in the same setting: as for `C[C@H](CCCNC1CCCO1)N(c1cc(Cl)ccc1CO)S(=O)(=O)c1ccc(Cl)cc1` (stereo partly specified), the figure is 29 nM; as for `C[C@H](CCCN1CCCCC1)N(c1cc(Cl)ccc1CO)S(=O)(=O)c1ccc(Cl)cc1`, 50 nM. Same read-out and setting: the same measure for `C[C@H](CCCn1ccnn1)N(c1cc(Cl)ccc1CO)S(=O)(=O)c1ccc(Cl)cc1`: 0.9 nM; for `C[C@H](CCCNC(=O)Cc1ccccc1)N(c1cc(Cl)ccc1CO)S(=O)(=O)c1ccc(Cl)cc1`: 26 nM. `C[C@H](CCCN1CCOCC1)N(c1cc(Cl)ccc1CO)S(=O)(=O)c1ccc(Cl)cc1`: the IC50 is 3.1 nM. The same measure, in the same setting: as for `C[C@H](CCCN1CCN(C)CC1)N(c1cc(Cl)ccc1CO)S(=O)(=O)c1ccc(Cl)cc1`, the figure is 29 nM. Still for that read-out and setting: as for `C[C@H](CCCNC(=O)[C@H](O)c1ccccc1)N(c1cc(Cl)ccc1CO)S(=O)(=O)c1ccc(Cl)cc1`, the figure is 1.6 nM; as for `C[C@H](CCCNC(=O)[C@@H](O)c1ccccc1)N(c1cc(Cl)ccc1CO)S(=O)(=O)c1ccc(Cl)cc1`, 2.9 nM. Still for that read-out and setting: the same measure for `C[C@H](CCCNC=O)N(c1cc(Cl)ccc1CO)S(=O)(=O)c1ccc(Cl)cc1`: 5.1 nM; for `C[C@H](CCCNC(=O)CCc1ccccc1)N(c1cc(Cl)ccc1CO)S(=O)(=O)c1ccc(Cl)cc1`: 72 nM. As for `C[C@H](CCCN1CCCS1(=O)=O)N(c1cc(Cl)ccc1CO)S(=O)(=O)c1ccc(Cl)cc1`, the IC50 was 1.1 nM. Still for that read-out and setting: the same measure for `C[C@H](CCCNS(=O)(=O)c1ccccc1)N(c1cc(Cl)ccc1CO)S(=O)(=O)c1ccc(Cl)cc1`: 7.4 nM; for `C[C@H](CCCN(C)C)N(c1cc(Cl)ccc1CO)S(=O)(=O)c1ccc(Cl)cc1`: 6.5 nM; for `C[C@H](CCCn1nnc(-c2ccccc2)n1)N(c1cc(Cl)ccc1CO)S(=O)(=O)c1ccc(Cl)cc1`: 61 nM. On the same count and under the same terms, as for `C[C@H](CCCNc1ccccc1)N(c1cc(Cl)ccc1CO)S(=O)(=O)c1ccc(Cl)cc1`, the figure is 36 nM; as for `C[C@H](CCCN1CCc2ccccc2C1)N(c1cc(Cl)ccc1CO)S(=O)(=O)c1ccc(Cl)cc1`, 84 nM. Still for that read-out and setting: the same measure for `C[C@H](CCCn1ccnc1)N(c1cc(Cl)ccc1CO)S(=O)(=O)c1ccc(Cl)cc1`: 11 nM. As to `CCC(=O)NCCC[C@@H](C)N(c1cc(Cl)ccc1CO)S(=O)(=O)c1ccc(Cl)cc1`, the IC50 was 13 nM. For the molecule `C[C@H](CCCN)N(c1cc(Cl)ccc1CO)S(=O)(=O)c1ccc(Cl)cc1`, the half-maximal inhibitory concentration (IC50) came to 288 nM. For the molecule `Cc1nnn(CCC[C@@H](C)N(c2cc(Cl)ccc2CO)S(=O)(=O)c2ccc(Cl)cc2)n1`, the IC50 was found to be 6.1 nM. On the same count and under the same terms, the same measure for `C[C@H](CCCn1nnnc1-c1ccccc1)N(c1cc(Cl)ccc1CO)S(=O)(=O)c1ccc(Cl)cc1`: 15 nM; for `CNCCC[C@@H](C)N(c1cc(Cl)ccc1CO)S(=O)(=O)c1ccc(Cl)cc1`: 262 nM. Same read-out and setting: as for `C[C@H](CCCNC(=O)c1ccccc1)N(c1cc(Cl)ccc1CO)S(=O)(=O)c1ccc(Cl)cc1`, the figure is 15 nM; as for `C[C@H](CCCn1ncnn1)N(c1cc(Cl)ccc1CO)S(=O)(=O)c1ccc(Cl)cc1`, 1.2 nM; as for `C[C@H](CCCn1cncn1)N(c1cc(Cl)ccc1CO)S(=O)(=O)c1ccc(Cl)cc1`, 4.8 nM.

Turning to `C[C@H](CCCNS(C)(=O)=O)N(c1cc(Cl)ccc1CO)S(=O)(=O)c1ccc(Cl)cc1`, the IC50 worked out at 0.23 nM.

Another data set concerns Plasma. Description: Drug level in Tg2576 beta-APP-Swedish transgenic mouse plasma at 200 umol/kg, po. The data set is classed as ADME, organism-based. The settings on record: in vivo. The method, boiled down:
as §1
As for `C[C@H](CCCN(C)S(C)(=O)=O)N(c1cc(Cl)ccc1CO)S(=O)(=O)c1ccc(Cl)cc1`, the concentration worked out at 12.3 µM. Same read-out and setting: the same measure for `C[C@H](CCCn1cnnn1)N(c1cc(Cl)ccc1CO)S(=O)(=O)c1ccc(Cl)cc1`: 5.47 µM.
